{"source": "ChEMBL document CHEMBL2429751", "about": "“Diterpenoids and sesquiterpenoids from the roots of Illicium majus” (J Nat Prod, 2013)", "key": {"Coxsackievirus B3 [1]": {"test_system": "Coxsackievirus B3", "experiment": "Antiviral activity against Coxsackievirus B3 infected in African green monkey Vero cells assessed as protection against virus-induced cytopathic effect after 48 hrs by Reed-Muench analysis", "type": "functional, organism-based", "method_in_brief": "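Confluent Vero monolayers were infected with 100 TCID50 Cox B3 and allowed 1 h adsorption at 37 °C. Cells were PBS-washed, then kept at 37 °C in maintenance medium with 2% FBS, with or without graded compound concentrations. CPE was scored once virus controls reached 4+, and IC50 was derived by Reed–Muench analysis.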"}, "Coxsackievirus B3 [2]": {"test_system": "Coxsackievirus B3", "experiment": "Selectivity index, ratio of TC50 for African green monkey Vero cells to IC50 for Coxsackievirus B3", "type": "toxicity, cell-based", "conditions": "read-out: Selectivity Index", "method_in_brief": "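SI is TC50/IC50. TC50 comes from 48 h Vero CPE cytotoxicity and IC50 from Cox B3 (100 TCID50) CPE inhibition in Vero cells, both by Reed–Muench analysis.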"}, "Vero": {"test_system": "Vero", "experiment": "Cytotoxicity against African green monkey Vero cells after 48 hrs by Reed-Muench analysis", "type": "cell-based", "parameters": "unit not given here", "conditions": "chlorocebus sabaeus", "method_in_brief": "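Vero cells were seeded and, after 24 h, exposed to graded compound concentrations for 48 h at 37 °C under 5% CO2. Cell damage was scored microscopically as CPE, and TC50 was calculated by Reed–Muench analysis.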"}}, "note": "Activity calls are given as the source filed them. The calls are words filed in the database; no cut-off is given here."}
{"smiles": "C[C@@H]1CC[C@@]23O[C@@]4(O)C[C@@]12[C@@H](O)C(=O)OC[C@@]3(CO[C@@H]1O[C@H](CO)[C@@H](O)[C@H](O)[C@H]1O)[C@@]4(C)O", "values": [{"measurement": "Activity", "setting": "Coxsackievirus B3 [1]", "value": "inactive"}]}
{"smiles": "CC(C)(O)c1ccc2c(c1)C(=O)C[C@H]1[C@@](C)(CO)CCC[C@]21C", "values": [{"measurement": "Activity", "setting": "Coxsackievirus B3 [1]", "value": "inactive"}]}
{"smiles": "C[C@](O)(CO)c1ccc2c(c1)CC[C@H]1[C@@](C)(C(=O)O)CCC[C@]21C", "values": [{"measurement": "selectivity ratio", "setting": "Coxsackievirus B3 [2]", "value": 6.2}, {"measurement": "IC50", "setting": "Coxsackievirus B3 [1]", "value": 22.2}, {"measurement": "TC50", "setting": "Vero", "value": 138.7}]}
{"smiles": "CC(C)(O)c1ccc2c(c1)C(=O)C[C@H]1[C@@](C)(C(=O)O)CCC[C@]21C", "values": [{"measurement": "selectivity ratio", "setting": "Coxsackievirus B3 [2]", "value": 3.9}]}
{"smiles": "CC(C)c1ccc2c(c1)CC[C@H]1[C@@](C)(C(=O)O)CCC[C@]21C", "values": [{"measurement": "selectivity ratio", "setting": "Coxsackievirus B3 [2]", "value": 6.7}]}
{"smiles": "C[C@]1(CO)CCC[C@]2(C)c3ccc([C@@](C)(O)CO)cc3CC[C@@H]12", "values": [{"measurement": "Activity", "setting": "Coxsackievirus B3 [1]", "value": "inactive"}]}
{"smiles": "C[C@@]12COC(=O)[C@]1(C)[C@@H](OC(=O)c1ccccc1)[C@]13CC(=O)O[C@@]1(C)CC[C@]23O", "values": [{"measurement": "Activity", "setting": "Coxsackievirus B3 [1]", "value": "inactive"}]}
{"smiles": "C[C@]1(CO)CCC[C@]2(C)c3ccc([C@](C)(O)CO)cc3CC[C@@H]12", "values": [{"measurement": "Activity", "setting": "Coxsackievirus B3 [1]", "value": "inactive"}]}
{"smiles": "CC1=C(C(=O)O[C@@]23OC[C@]4(C)[C@@]5(O)CC[C@@H](C)[C@@]5(CC(=O)[C@]24C)[C@H]3O)CCC1=O", "values": [{"measurement": "selectivity ratio", "setting": "Coxsackievirus B3 [2]", "value": 3}, {"measurement": "IC50", "setting": "Coxsackievirus B3 [1]", "value": 66.7}, {"measurement": "TC50", "setting": "Vero", "value": 200}]}
{"smiles": "C[C@@H]1CC[C@@]23O[C@@]4(O)C[C@@]12[C@@H](O)C(=O)OC[C@@]3(CO)[C@@]4(C)O", "values": [{"measurement": "selectivity ratio", "setting": "Coxsackievirus B3 [2]", "value": 3}, {"measurement": "IC50", "setting": "Coxsackievirus B3 [1]", "value": 66.7}, {"measurement": "TC50", "setting": "Vero", "value": 200}]}
{"smiles": "C[C@@]12COC(=O)[C@]1(C)[C@@H](O)[C@@]13CC(=O)O[C@@]21CC=C3CO[C@@H]1O[C@H](CO)[C@@H](O)[C@H](O)[C@H]1O", "values": [{"measurement": "selectivity ratio", "setting": "Coxsackievirus B3 [2]", "value": 3.9}, {"measurement": "IC50", "setting": "Coxsackievirus B3 [1]", "value": 51.7}, {"measurement": "TC50", "setting": "Vero", "value": 200}]}
{"smiles": "C[C@@H](CO)c1ccc2c(c1)CC[C@H]1[C@@](C)(C(=O)O)CCC[C@]21C", "values": [{"measurement": "selectivity ratio", "setting": "Coxsackievirus B3 [2]", "value": 5.2}, {"measurement": "IC50", "setting": "Coxsackievirus B3 [1]", "value": 12.8}, {"measurement": "TC50", "setting": "Vero", "value": 66.7}]}
{"smiles": "C[C@H](CO)c1ccc2c(c1)CC[C@H]1[C@@](C)(C(=O)O)CCC[C@]21C", "values": [{"measurement": "selectivity ratio", "setting": "Coxsackievirus B3 [2]", "value": 8}, {"measurement": "IC50", "setting": "Coxsackievirus B3 [1]", "value": 17.4}, {"measurement": "TC50", "setting": "Vero", "value": 138.7}]}
